Measurements as given in ChEMBL document CHEMBL4261600 (Eur J Med Chem, 2018).
Active and inactive are the calls of the source.

Legend:
[1] = MRT (0 to t) in mouse at 10 mg/kg, po by LC-MS/MS analysis; type: ADME, organism-based; details: in vivo
[2] = target: Mitogen-activated protein kinase 14 (Homo sapiens) (UniProt Q16539); experiment: Binding affinity to wild-type human full length p38-alpha (M1 to S360 residues) expressed in bacterial expression system assessed as remaining unbound target protein level at 1000 nM by Kinomescan method relative to control
Chain of Mitogen-activated protein kinase 14 (Homo sapiens) (Q16539 whole entry, the tested form may be a part): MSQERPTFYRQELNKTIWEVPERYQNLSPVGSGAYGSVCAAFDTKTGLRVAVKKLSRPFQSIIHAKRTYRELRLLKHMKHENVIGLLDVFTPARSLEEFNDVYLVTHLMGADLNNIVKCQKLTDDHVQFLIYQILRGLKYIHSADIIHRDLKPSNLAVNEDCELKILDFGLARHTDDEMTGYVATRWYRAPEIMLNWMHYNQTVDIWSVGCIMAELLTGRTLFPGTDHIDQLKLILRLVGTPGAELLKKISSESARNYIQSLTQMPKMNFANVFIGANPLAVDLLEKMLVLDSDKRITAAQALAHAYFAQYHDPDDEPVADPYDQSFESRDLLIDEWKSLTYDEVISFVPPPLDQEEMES
Procedure, shortened: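 Profiled in a KINOMEscan binding panel with the inhibitor at a single concentration of 1 μM. Binding to each kinase was read out as percent of control, relative to a DMSO control. Strong binders were defined as those with a percent control value below 1.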

[3] = AUC (0 to infinity) in mouse at 10 mg/kg, po by LC-MS/MS analysis; type: ADME, organism-based; design: dose 10 mg/kg, route oral, time infinity; details: in vivo
Procedure, shortened: (§1)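 Non-compartmental PK. Male SD rats 190-210 g, mice and beagle dogs acclimatized one week, fasted 12 h with water, split into iv and po groups (mice 48, rats 6, dogs 6). iv 3/3/2 mg/kg (mice/rats/dogs); po 10/20/10 mg/kg; vehicle DMSO in 5% glucose water. Blood at 2 or 5 to 720 min; plasma protein-precipitated with methanol, caffeine internal standard, LC-MS/MS.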

[4] = target: Mitogen-activated protein kinase kinase kinase 3 (Homo sapiens) (UniProt Q99759); experiment: Binding affinity to wild-type human partial length MAP3K3 (E320 to Y626 residues) expressed in mammalian expression system assessed as remaining unbound target protein level at 1000 nM by Kinomescan method relative to control
[5] = target: Protein kinase C iota type (Homo sapiens) (UniProt P41743); experiment: Binding affinity to wild-type human partial length PRKCI (H215 to V587 residues) expressed in mammalian expression system assessed as remaining unbound target protein level at 1000 nM by Kinomescan method relative to control
[6] = target: Myotonin-protein kinase (Homo sapiens) (UniProt Q09013); experiment: Binding affinity to wild-type human partial length DMPK (V47 to V415 residues) expressed in bacterial expression system assessed as remaining unbound target protein level at 1000 nM by Kinomescan method relative to control
[7] = target: Serine/threonine-protein kinase mTOR (Homo sapiens) (UniProt P42345); experiment: Binding affinity to wild-type human partial length MTOR (L1382 to W2549 residues) expressed in mammalian expression system assessed as remaining unbound target protein level at 1000 nM by Kinomescan method relative to control
[8] = target: Glycogen synthase kinase-3 alpha (Homo sapiens) (UniProt P49840); experiment: Binding affinity to wild-type human full length GSK3A (M1 to S483 residues) expressed in bacterial expression system assessed as remaining unbound target protein level at 1000 nM by Kinomescan method relative to control
Procedure, shortened: (§2)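 KINOMEscan competition binding profile across a panel of 468 kinases and mutants, with the inhibitor tested at a single concentration of 1 μM. Binding is reported as percent of control, meaning signal relative to a DMSO control.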

[9] = target: Cyclin-dependent kinase 5 (Homo sapiens) (UniProt Q00535); experiment: Binding affinity to wild-type human full length CDK5 (M1 to P292 residues) expressed in bacterial expression system assessed as remaining unbound target protein level at 1000 nM by Kinomescan method relative to control
Chain of Cyclin-dependent kinase 5 (Homo sapiens) (Q00535 whole entry, looked up, the tested form may be a part): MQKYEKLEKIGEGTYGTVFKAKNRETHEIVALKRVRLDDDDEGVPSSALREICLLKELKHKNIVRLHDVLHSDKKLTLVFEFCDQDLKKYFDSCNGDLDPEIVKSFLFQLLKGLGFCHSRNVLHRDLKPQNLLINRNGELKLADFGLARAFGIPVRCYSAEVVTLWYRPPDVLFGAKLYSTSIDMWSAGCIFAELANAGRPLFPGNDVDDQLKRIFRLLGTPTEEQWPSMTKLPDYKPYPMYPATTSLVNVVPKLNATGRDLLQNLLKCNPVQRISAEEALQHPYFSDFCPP
Procedure, shortened: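 KINOMEscan competitive binding profile at 1 μM inhibitor. Remaining target binding reported as percent of DMSO control.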

[10] = target: Maternal embryonic leucine zipper kinase (Homo sapiens) (UniProt Q14680); experiment: Binding affinity to wild-type human full length MELK (M1 to V651 residues) expressed in bacterial expression system assessed as remaining unbound target protein level at 1000 nM by Kinomescan method relative to control
Procedure, shortened: (§3)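 Single-point competition binding screen across a panel of 468 kinases and mutants, with the inhibitor at 1 μM. Binding is read out as percent of a DMSO control, and targets below 1 percent control were classed as strong binders.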

[11] = AUC (0 to t) in beagle dog at 2 mg/kg, iv by LC-MS/MS analysis; type: ADME, organism-based, Canis lupus familiaris; details: in vivo; procedure, shortened: as §1
[12] = Half life in beagle dog at 2 mg/kg, iv by LC-MS/MS analysis; type: ADME, organism-based, Canis lupus familiaris; details: in vivo
MV4-11 = experiment: Induction of apoptosis in human MV4-11 cells assessed as decrease in XIAP level up to 3 uM after 2 hrs by immunoblotting analysis; type: functional, cell-based
[13] = target: LIM domain kinase 2 (Homo sapiens) (UniProt P53671); experiment: Binding affinity to wild-type human full length LIMK2 (M1 to P638 residues) expressed in bacterial expression system assessed as remaining unbound target protein level at 1000 nM by Kinomescan method relative to control; procedure, shortened: as §3
Chain of LIM domain kinase 2 (Homo sapiens) (P53671 whole entry, looked up, the tested form may be a part): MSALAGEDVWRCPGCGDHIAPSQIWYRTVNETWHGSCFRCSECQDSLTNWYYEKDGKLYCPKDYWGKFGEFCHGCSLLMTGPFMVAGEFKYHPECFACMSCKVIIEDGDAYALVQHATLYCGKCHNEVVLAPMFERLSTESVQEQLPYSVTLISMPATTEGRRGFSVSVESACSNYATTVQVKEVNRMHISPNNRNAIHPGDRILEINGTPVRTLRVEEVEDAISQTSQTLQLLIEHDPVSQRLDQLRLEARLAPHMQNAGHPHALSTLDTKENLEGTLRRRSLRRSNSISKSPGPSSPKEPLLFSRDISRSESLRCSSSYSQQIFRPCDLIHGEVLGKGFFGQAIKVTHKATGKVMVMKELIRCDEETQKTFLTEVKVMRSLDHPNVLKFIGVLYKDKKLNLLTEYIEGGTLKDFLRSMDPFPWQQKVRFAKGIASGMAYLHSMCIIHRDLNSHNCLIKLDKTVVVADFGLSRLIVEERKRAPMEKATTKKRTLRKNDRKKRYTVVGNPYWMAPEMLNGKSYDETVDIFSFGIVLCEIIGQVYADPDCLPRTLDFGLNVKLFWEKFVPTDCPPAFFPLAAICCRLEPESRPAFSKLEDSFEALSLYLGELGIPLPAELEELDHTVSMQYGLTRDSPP

[14] = target: Epidermal growth factor receptor (Homo sapiens) (UniProt P00533); experiment: Binding affinity to wild-type human partial length EGFR (R669 to V1011 residues) expressed in bacterial expression system assessed as remaining unbound target protein level at 1000 nM by Kinomescan method relative to control
Chain of Epidermal growth factor receptor (Homo sapiens) (P00533 whole entry, the tested form may be a part): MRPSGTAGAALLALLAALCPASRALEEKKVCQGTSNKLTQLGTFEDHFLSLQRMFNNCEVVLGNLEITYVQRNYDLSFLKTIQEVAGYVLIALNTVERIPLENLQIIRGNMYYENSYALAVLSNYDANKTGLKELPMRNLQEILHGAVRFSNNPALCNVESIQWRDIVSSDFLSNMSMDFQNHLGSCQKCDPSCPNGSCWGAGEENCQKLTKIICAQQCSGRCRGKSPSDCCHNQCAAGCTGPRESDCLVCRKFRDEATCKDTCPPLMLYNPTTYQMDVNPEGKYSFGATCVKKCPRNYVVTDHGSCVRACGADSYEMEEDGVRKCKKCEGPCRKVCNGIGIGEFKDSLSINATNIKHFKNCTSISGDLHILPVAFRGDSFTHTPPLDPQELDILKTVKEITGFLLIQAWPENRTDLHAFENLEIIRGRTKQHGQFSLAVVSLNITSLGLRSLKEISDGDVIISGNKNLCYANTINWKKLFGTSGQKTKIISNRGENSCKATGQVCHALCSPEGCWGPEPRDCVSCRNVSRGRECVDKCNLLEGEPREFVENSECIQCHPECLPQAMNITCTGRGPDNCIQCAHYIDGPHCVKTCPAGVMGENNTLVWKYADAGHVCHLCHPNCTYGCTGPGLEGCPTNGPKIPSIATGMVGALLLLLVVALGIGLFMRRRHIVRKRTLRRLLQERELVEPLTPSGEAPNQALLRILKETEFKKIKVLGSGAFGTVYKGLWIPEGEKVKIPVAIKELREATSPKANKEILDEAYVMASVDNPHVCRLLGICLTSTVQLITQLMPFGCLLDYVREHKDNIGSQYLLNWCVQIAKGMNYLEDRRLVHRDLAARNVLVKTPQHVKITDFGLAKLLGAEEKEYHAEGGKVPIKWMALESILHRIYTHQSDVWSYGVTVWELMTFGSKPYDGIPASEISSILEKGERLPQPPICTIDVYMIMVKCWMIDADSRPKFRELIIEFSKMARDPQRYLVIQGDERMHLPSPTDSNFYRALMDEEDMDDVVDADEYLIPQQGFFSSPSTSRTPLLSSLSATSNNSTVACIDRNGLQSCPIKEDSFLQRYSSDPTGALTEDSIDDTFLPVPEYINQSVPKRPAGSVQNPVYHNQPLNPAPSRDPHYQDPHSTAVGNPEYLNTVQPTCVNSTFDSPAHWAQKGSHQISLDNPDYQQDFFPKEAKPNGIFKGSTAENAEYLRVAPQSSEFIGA

MOLM-14 = experiment: Antiproliferative activity against human MOLM14 cells after 72 hrs by Celltiter-Glo assay; type: functional; details: MOLM-14, 72 h
Procedure, shortened: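 Cells seeded at 3000/well in 96-well plates, exposed to serially diluted compound for 72 h at 37 °C, 5% CO2. Viability read by CellTiter-Glo luminescence and normalized to DMSO control. GI50 derived from curve fit, mean of three independent measurements. Culture media: DMEM/10% FBS for adherent lines; IMDM for MV4-11 and MEC-1/2; RPMI 1640 for suspension lines and CHL.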

[15] = target: Death-associated protein kinase 2 (Homo sapiens) (UniProt Q9UIK4); experiment: Binding affinity to wild-type human full length DAPK2 (M1 to S370 residues) expressed in bacterial expression system assessed as remaining unbound target protein level at 1000 nM by Kinomescan method relative to control; procedure, shortened: as §2
[16] = target: Cyclin-dependent kinase 9 (Homo sapiens, UniProt P50750); experiment: Inhibition of CDK9 in human MEC1 cells assessed as decrease in RNA polymerase 2 phosphorylation at Ser 2 residues in CTD domain after 2 hrs by immunoblotting analysis; type: cell-based
Chain of Cyclin-dependent kinase 9 (P50750 whole entry, the tested form may be a part, canonical isoform): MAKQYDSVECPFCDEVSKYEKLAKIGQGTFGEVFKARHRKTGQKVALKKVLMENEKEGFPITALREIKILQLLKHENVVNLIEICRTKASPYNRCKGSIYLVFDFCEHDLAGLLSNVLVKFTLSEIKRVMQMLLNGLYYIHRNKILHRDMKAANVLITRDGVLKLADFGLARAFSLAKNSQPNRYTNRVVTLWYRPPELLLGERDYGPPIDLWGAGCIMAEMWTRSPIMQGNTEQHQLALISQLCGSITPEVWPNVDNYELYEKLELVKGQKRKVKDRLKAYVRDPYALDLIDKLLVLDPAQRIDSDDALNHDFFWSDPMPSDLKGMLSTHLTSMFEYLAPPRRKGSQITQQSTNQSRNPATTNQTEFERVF

[17] = tested on: Phosphatidylinositol 4,5-bisphosphate 3-kinase catalytic subunit alpha isoform (Homo sapiens), P42336 [I800L]; experiment: Binding affinity to human partial length PIK3CA I800L mutant (R108 to N1068 residues) expressed in mammalian expression system assessed as remaining unbound target protein level at 1000 nM by Kinomescan method relative to control
Chain of Phosphatidylinositol 4,5-bisphosphate 3-kinase catalytic subunit alpha isoform (Homo sapiens), P42336 [I800L] (P42336 whole entry I800L, the tested form may be a part, canonical isoform): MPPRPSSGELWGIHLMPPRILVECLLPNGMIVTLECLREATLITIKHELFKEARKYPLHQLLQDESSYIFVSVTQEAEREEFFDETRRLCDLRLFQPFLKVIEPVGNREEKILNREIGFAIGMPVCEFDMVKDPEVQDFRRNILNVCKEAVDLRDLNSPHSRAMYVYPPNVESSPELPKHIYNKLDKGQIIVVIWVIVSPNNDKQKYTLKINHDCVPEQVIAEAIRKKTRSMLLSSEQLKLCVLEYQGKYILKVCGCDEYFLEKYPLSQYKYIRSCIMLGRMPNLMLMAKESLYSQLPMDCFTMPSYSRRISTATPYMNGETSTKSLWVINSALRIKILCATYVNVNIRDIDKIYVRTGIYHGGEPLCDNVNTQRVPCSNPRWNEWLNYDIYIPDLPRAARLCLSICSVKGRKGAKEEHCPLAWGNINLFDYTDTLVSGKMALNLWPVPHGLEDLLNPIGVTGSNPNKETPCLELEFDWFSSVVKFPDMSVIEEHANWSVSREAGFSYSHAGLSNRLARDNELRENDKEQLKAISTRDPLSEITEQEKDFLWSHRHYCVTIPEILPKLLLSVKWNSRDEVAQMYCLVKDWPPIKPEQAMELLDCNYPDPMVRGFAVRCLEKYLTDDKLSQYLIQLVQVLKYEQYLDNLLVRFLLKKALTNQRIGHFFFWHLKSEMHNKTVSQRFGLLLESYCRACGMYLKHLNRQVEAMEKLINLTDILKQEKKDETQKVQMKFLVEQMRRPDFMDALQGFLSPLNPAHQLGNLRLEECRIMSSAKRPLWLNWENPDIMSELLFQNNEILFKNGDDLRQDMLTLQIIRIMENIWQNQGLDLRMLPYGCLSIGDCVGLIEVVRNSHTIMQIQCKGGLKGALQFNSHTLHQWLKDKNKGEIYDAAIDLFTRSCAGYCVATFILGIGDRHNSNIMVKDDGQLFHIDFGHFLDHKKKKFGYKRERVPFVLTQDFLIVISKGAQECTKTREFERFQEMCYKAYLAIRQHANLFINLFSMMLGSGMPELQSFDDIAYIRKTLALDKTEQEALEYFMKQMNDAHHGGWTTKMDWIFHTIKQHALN
Procedure, shortened: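 KINOMEscan competition-binding profiling across the panel of 468 kinases and mutants, with inhibitor tested at 1 μM. Binding is expressed as percent of control, with DMSO as the reference control.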

[18] = target: Dual specificity protein kinase TTK (Homo sapiens) (UniProt P33981); experiment: Binding affinity to wild-type human partial length TTK (N505 to V798 residues) expressed in bacterial expression system assessed as remaining unbound target protein level at 1000 nM by Kinomescan method relative to control
Chain of Dual specificity protein kinase TTK (Homo sapiens) (P33981 whole entry, the tested form may be a part): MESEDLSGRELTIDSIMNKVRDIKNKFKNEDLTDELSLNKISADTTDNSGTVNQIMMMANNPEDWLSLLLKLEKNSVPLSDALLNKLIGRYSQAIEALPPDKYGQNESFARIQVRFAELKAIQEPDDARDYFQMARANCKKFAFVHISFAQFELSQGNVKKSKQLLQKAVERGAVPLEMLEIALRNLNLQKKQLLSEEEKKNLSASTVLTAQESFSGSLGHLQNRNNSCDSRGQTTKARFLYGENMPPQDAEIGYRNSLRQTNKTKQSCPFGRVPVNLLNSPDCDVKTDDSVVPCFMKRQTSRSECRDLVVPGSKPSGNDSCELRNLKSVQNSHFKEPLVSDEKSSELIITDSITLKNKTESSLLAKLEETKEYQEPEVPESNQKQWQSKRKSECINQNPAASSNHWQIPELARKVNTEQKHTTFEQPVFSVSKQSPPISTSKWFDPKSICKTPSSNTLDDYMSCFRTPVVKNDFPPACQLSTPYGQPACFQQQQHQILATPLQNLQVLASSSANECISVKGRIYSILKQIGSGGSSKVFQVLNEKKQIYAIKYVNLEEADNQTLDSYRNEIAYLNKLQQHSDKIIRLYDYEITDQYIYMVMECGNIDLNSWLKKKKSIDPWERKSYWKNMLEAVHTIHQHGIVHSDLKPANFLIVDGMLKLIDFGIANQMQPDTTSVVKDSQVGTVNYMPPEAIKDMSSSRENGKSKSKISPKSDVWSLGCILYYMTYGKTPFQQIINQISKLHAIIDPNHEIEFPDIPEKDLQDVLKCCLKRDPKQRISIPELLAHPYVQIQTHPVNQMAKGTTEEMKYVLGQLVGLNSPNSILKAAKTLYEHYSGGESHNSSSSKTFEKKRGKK

With `COCCN[C@H]1CC[C@H](Nc2cc(-c3csc(NCC4(C#N)CCOCC4)n3)c(Cl)cn2)CC1` the MRT last [1] was 3.24 h, the Activity [2] was 98% and the AUC(0-inf) [3] was 612 ng·h/mL. It also gave an Activity [4] of 100%, an Activity [5] of 100% and an Activity [6] of 100%. The Activity [7] was 90%, the Activity [8] was 68% and the Activity [9] was 94%. The Activity [10] was 75%, the AUC(0-t) [11] was 2010 ng·h/mL and the half-life [12] was 13.1 h. For the same compound, the Activity (MV4-11) was “inactive”, the Activity [13] was 76% and the Activity [14] was 94%. It also gave a GI50 (MOLM-14) of 1.1 nM, an Activity [15] of 95% and an EC50 [16] of under 100 nM. For the same compound, the inhibition [16] was “Dose-dependent effect”, the Activity [17] was 90% and the Activity [18] was 86%.
